NR2E3 ag-1: activates human NR2E3 receptor | 0.35% of 360,000 active | inhibition of corepressor binding, % at 3.98 µM | CHO-S Gal4-NCOR/VP16-NR2E3 two-hybrid, luciferase | Q9Y5X4;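 active means inhibition above the mean of all tested compounds plus 3 SD, cut at about 70% in these data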;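 further: 0% = DMSO with NR2E3 transfected cells and 100% = cells lacking NR2E3 construct; higher means lower luciferase signal from less NR2E3 corepressor binding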
Rev-erbA mod: modulators of human Rev-erb alpha DNA binding; P20393; Rev-erbα–FITC-DNA binding, fluorescence polarization, 90 min; activity, % at 10 µM; 0.79% of 370,000 active;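 active means activity above about 14%, limit read from the data; passing the limit was not always enough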;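 further: 0% = DMSO wells with 35 nM protein and 100% = DMSO wells with 750 nM protein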
Target sequence (P20393 whole entry, looked up): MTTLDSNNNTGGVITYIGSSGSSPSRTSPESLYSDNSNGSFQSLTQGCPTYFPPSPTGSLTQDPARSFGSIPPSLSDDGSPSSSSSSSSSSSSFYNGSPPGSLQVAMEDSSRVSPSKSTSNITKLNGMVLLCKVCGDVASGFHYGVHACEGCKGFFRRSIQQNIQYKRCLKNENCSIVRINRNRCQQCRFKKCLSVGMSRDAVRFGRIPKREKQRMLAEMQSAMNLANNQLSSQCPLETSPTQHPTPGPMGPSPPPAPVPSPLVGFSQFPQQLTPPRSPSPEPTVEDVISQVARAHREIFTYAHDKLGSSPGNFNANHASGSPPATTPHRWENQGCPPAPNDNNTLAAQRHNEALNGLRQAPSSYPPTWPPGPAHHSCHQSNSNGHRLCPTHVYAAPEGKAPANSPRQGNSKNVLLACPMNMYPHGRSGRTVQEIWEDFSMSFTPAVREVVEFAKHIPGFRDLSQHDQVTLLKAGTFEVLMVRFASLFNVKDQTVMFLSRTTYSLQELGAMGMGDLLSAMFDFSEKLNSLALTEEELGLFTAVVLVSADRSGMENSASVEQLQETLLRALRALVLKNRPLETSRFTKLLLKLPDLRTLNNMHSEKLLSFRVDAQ
PG9 binder: binds the HIV-1 gp120 antibody PG9; TR-FRET gp120-PG9 antibody binding; inhibition, % at 6.7 µM; 0.43% of 360,000 active; in the data active means inhibition above about 8.5%
NR2E3 ag-2: activates human photoreceptor nuclear receptor NR2E3; Q9Y5X4; GST-NR2E3/biotin-RetCOR TR-FRET, 1536-well; inhibition of corepressor binding, % at 4.78 µM; 0.12% of 320,000 active;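 active means percent inhibition above the cutoff of mean plus 3 SD of all tested compounds, set per screening campaign, cut at about 20% in these data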;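 further: 0% = DMSO wells and 100% = biotin wells as full block of FRET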
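Test system: GST-NR2E3 and biotin-RetCOR proteins | Quantity: 1.35 nM GST-tagged NR2E3 final | Medium: Tris pH 7.5 | Also added: 7 nM biotin-RetCOR | Dosing: Compound at 4.8 µM, single dose | Timing: 5 h at 4 °C | Detection: Time-resolved FRET | Read-out basis: Percent inhibition | Benchmarks: Biotin wells as high control, 0.6% DMSO wells as low control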
PG9 binder conf: confirmation of small molecules binding HIV-1 gp120 antibody PG9. shares compounds with PG9 binder. TR-FRET PG9 antibody binding, biochemical. inhibition, % at 6.7 µM. 90% of 1,500 active. AID 651571; in the data active means inhibition above about 9%
PGV04 Ab binding: binds control antibody PGV04 in PG9 binder counter-screen; TR-FRET PGV04 antibody-gp120 binding, biochemical; inhibition, % at 6.7 µM; shares compounds with PG9 binder; 95% of 1,500 active; in the data active means inhibition above about 9.5%
PG9 bind DR: PG9 antibody binding, dose response; shares compounds with PG9 binder; TR-FRET PG9 antibody-gp120 binding inhibition; IC50, µM; 95 tested, under 10 active; in the data active means IC50 below about 10 µM
PGV04 DR counter: PGV04 binding, dose response counter-screen. AID 651937. shares compounds with PG9 binder. 20% of 95 active. TR-FRET binding to control antibody PGV04. IC50, µM
PG126 DR counter: counter-screen for PG9 binders: binding to control antibody PG126. shares compounds with PG9 binder. TR-FRET binding to antibody PG126, counterscreen. IC50, µM. 20% of 95 active
NR1D1 mod conf: Rev-erb alpha (human) modulation, hit confirmation | activation, % at 25 µM | shares compounds with Rev-erbA mod | 61% of 3,000 active | Rev-erb alpha FITC-DNA binding, fluorescence polarization, 90 min;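 active means activation at or above a set limit, or at least 3 SD above the negative control mean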;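 further: 0% = 35 nM protein with DMSO and 100% = 750 nM protein high control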
* marks the source's active call; other numbers are inactive results; i = inactive; / = not tested or not shown. In the library only some 1.5% were active in any assay of this set; here they are far more common. Unless noted, no stated cut-off is given here; in the data, active means IC50 below about 9 µM; inactive means the rest.

SMILES	NR2E3 ag-1	Rev-erbA mod	PG9 binder	NR2E3 ag-2	PG9 binder conf	PGV04 Ab binding	others
O=C1c2cccc3c([N+](=O)[O-])c(O)cc(c23)C(=O)N1Nc1ccccc1	-26	-3	-2	0	/	/
Cc1nc(SCC(=O)Nc2ccc3c(c2)OCCO3)c2oc3ccccc3c2n1	-3	294*	33*	8	38*	24*	PG9 bind DR=i;PGV04 DR counter=i;PG126 DR counter=i;NR1D1 mod conf=302*
Cc1ccc(CNC(=O)CS(=O)(=O)Cc2nc(-c3ccc(C)cc3)oc2C)cc1	3	28*	28*	1	20*	53*	NR1D1 mod conf=12
COc1cccc(-c2ccc(C#N)c(SCC(=O)NCCc3cccc(Cl)c3)n2)c1	0	34*	22*	13	24*	43*	NR1D1 mod conf=23*
FC(F)(F)c1cccnc1-n1cncn1	-6	-5	-2	2	/	/
O=C(OCC(=O)N1CCCC1=O)c1cc(Cl)ccc1O	-15	-1	-1	-1	/	/
Cc1ccc(CCC(=O)Nc2ccc(C)c(C)c2)o1	-20	-4	0	4	/	/
COC(=O)c1cc2oc3ccccc3c2n1CC(=O)N1CCCc2ccccc21	1	9	12*	4	12*	20*
O=C(C1CCCN(S(=O)(=O)c2ccc(Br)s2)C1)N1CCN(Cc2ccccc2)CC1 (stereo not given)	/	0	/	/	/	/
CCOc1cccc(NC(=O)CSc2nc(C)c3c(c2C#N)CCCC3)c1	-14	19	12*	7	16*	29*
N#Cc1ccc(CSc2nnc(NC(=O)c3ccc4ncsc4c3)s2)cc1	-27	60*	32*	i	30*	48*	NR1D1 mod conf=23*
COc1ccc2nc(NC(=O)CSc3nc4cccnc4n3C)sc2c1	-15	7	26*	12	29*	42*
CCOC(=O)c1cnc2c(-c3ccc(Cl)cc3)c(C)nn2c1N	6	-1	-2	2	/	/
Cc1ccc(-c2nc3ncccc3o2)cc1NC(=O)COc1ccccc1	-6	22*	9.1*	0	13*	18*	NR1D1 mod conf=9
O=C(Nc1ccccc1)c1sc(Cl)nc1-c1ccccc1	-2	-1	-1	3	/	/
CN1C(=O)CSC1=NC12CC3CC(CC(C3)C1)C2	-30	11	2	-4	/	/
CC(CCN1CCC(C(O)(c2ccccc2)c2ccccc2)CC1)Oc1ccc(OC(F)(F)F)cc1 (stereo not given)	/	0	/	/	/	/
CCn1c(/C=C/c2cc[n+](C)cc2)nc2ccccc21	-35	5	13*	4	14*	16*
CCOc1ccc(-n2c(=O)c3sccc3n(CC(=O)Nc3cccc(OC)c3)c2=O)cc1	2	31*	24*	-3	26*	43*	NR1D1 mod conf=27*
COC(=O)Cn1c(=NC(=O)c2ccc(OC)cc2)sc2cc(OC)ccc21	-9	34*	64*	1	49*	60*	NR1D1 mod conf=-3
O=C(Nc1ccc(OC(F)F)c(Cl)c1)Nc1ccc2c(c1)OCO2	-10	5	0	1	/	/
O=C(NCc1cccnc1)c1ccc(Cn2c(=S)[nH]c3ccc(Br)cc3c2=O)cc1	4	9	10*	3	13*	13*
CCCCNC(=O)C[C@H]1C[C@@]2(C(=O)OC)C(=C[C@H](C(C)C)O[C@@H]2C2CC2)N(Cc2ccco2)C1=O	/	-3	/	/	/	/

Screens from PubChem.
